Holding throughout (format): cell-based
One experiment has as its system MDA-MB-468 cells. Put plainly: Cell viability test. The note with it: 72 h, CCK-8.
The subject of experiment [1] is poly ADP-ribose polymerase (PARP). Description: Western blotting of cleaved PARP. The following applies: MDA-MB-468 cells, 24 h, 37 °C. The essentials:
(§1)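 MDA-MB-468 cells were seeded and grown 24 h at 37 °C, 5% CO2. PDC test compound was diluted from a 20 mmol/L stock to final 0, 0.1, 0.5, 1, 5 and 10 μmol/L and applied for 24 h. Cells were lysed in RIPA buffer with protease inhibitors and run on SDS-PAGE. Blots were probed for caspase-3, cleaved caspase-3, PARP and β-actin, detected by ECL and quantified by densitometry.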
(In general: A western blot detects proteins with antibodies after separation by electrophoresis.)

Another experiment relates to tubulin. Put plainly: Immunofluorescent imaging of tubulin organization. The note with it: MDA-MB-468 cells, 0 to 10 μmol/L, 24 h.
In a further experiment the test system is caspase-3. Description: Western blotting of cleaved caspase-3. The note with it: MDA-MB-468 cells, 24 h, 37 °C. The procedure, abridged: as §1

Numbered stars: 1 amine (or outer) side, 2 acyl side, 3 side chain; on linkers, the order of the positions; unused ones are H or OH. Bridge positions count the residues as written; N and C are the ends. Square brackets hold non-standard residues; d marks the D form. Peptide text beside a SMILES is read from it. I, II: the chains in the order shown. * marks the point of attachment. X1 = O=C([C@H](CCCCn1nnc2c1-c1ccccc1N([*:3])Cc1ccccc1-2)N[*:1])[*:2]; Dolaproine = CO[C@@H]([C@@H]1CCCN1)[C@@H](C)C(=O)O; Tyr(SO2F) = N[C@@H](Cc1ccc(OS(=O)(=O)F)cc1)C(=O)O; Dil = CC[C@H](C)[C@H](NC)[C@@H](CC(=O)O)OC; PABC = O=C(OCc1ccc(N[*:1])cc1)[*:2]; X2 = C[C@@H](N*)[C@@H](O)c1ccccc1; Cit = NC(=O)NCCC[C@H](N)C(=O)O; Suc = O=C(CCC(=O)[*:2])[*:1]; NMeV = CN[C@H](C(=O)O)C(C)C; AEEA = NCCOCCOCC(=O)O

On to `CC[C@H](C)[C@@H]([C@@H](CC(=O)N1CCC[C@H]1[C@H](OC)[C@@H](C)C(=O)N[C@H](C)[C@@H](O)c1ccccc1)OC)N(C)C(=O)[C@@H](NC(=O)[C@H](C(C)C)N(C)C(=O)OCc1ccc(NC(=O)[C@H](CCCNC(N)=O)NC(=O)[C@@H](NC(=O)CCC(=O)N2Cc3ccccc3-c3nnn(CCCC[C@H](NC(=O)COCCOCCNC(=O)COCCOCCNC(=O)[C@@H]4CSCC(=O)N[C@H](Cc5ccccc5)C(=O)N[C@@H](Cc5ccc(OS(=O)(=O)F)cc5)C(=O)N[C@@H](CC(N)=O)C(=O)N[C@@H](C)C(=O)N[C@@H](Cc5ccccc5)C(=O)N5CCC[C@H]5C(=O)N[C@@H](C(C)C)C(=O)N[C@@H](CCCNC(=N)N)C(=O)N[C@@H](Cc5ccc(O)cc5)C(=O)N[C@@H](CC(C)C)C(=O)N[C@@H](CCCCN)C(=O)N[C@@H](CCCCN)C(=O)N[C@@H](Cc5c[nH]c6ccccc56)C(=O)N4)C(N)=O)c3-c3ccccc32)C(C)C)cc1)C(C)C` [CP-N1-MMAE] (I: {CH2CO}-[dF][Tyr(SO2F)]NAFPVRYLKKWC[AEEA][AEEA][X1]-NH2 / II: V[Cit][PABC][NMeV]V[Dil][Dolaproine]-X2; linker I:17-II:N via Suc; thioether I:N-I:14), for which, in the experiment on MDA-MB-468 cells, the “area under the dose-response curve (AUC)” value is recorded as 173.3. In addition, the “cleavage product of PARP, fold relative to untreated controls” value in experiment [1] is 1.5 fold. Also, in the experiment with tubulin, the “tubulin signal (in words)” value is “progressive, concentration-dependent reduction in tubulin signal”. The “cleavage product of caspase-3, fold relative to untreated controls” value in the experiment on caspase-3 was found to be 5 fold.
In the case of `CC[C@H](C)[C@@H]([C@@H](CC(=O)N1CCC[C@H]1[C@H](OC)[C@@H](C)C(=O)N[C@H](C)[C@@H](O)c1ccccc1)OC)N(C)C(=O)[C@@H](NC(=O)[C@H](C(C)C)N(C)C(=O)OCc1ccc(NC(=O)[C@H](CCCNC(N)=O)NC(=O)[C@@H](NC(=O)CCC(=O)N2Cc3ccccc3-c3nnn(CCCC[C@H](NC(=O)COCCOCCNC(=O)COCCOCCNC(=O)[C@@H]4CSCC(=O)N[C@H](Cc5ccccc5)C(=O)N[C@@H](Cc5ccc(OS(=O)(=O)F)cc5)C(=O)N[C@@H](CC(N)=O)C(=O)N[C@@H](C)C(=O)N[C@@H](Cc5ccccc5)C(=O)N5CCC[C@H]5C(=O)N[C@@H](C(C)C)C(=O)N[C@@H](CCCNC(=N)N)C(=O)N[C@@H](Cc5ccc(O)cc5)C(=O)N[C@@H](CC(C)C)C(=O)N[C@@H](CCCCN)C(=O)N[C@@H](CCCNC(=N)N)C(=O)N[C@@H](Cc5c[nH]c6ccccc56)C(=O)N4)C(N)=O)c3-c3ccccc32)C(C)C)cc1)C(C)C` [CP-N9-MMAE] (I: {CH2CO}-[dF][Tyr(SO2F)]NAFPVRYLKRWC[AEEA][AEEA][X1]-NH2 / II: V[Cit][PABC][NMeV]V[Dil][Dolaproine]-X2; linker I:17-II:N via Suc; thioether I:N-I:14), in the experiment with MDA-MB-468 cells, the “area under the dose-response curve (AUC)” value was found to be 215.2. Further, the “tubulin signal (in words)” value in the experiment with tubulin is given as “progressive, concentration-dependent reduction in tubulin signal”.
Turning to `CC[C@H](C)[C@@H]([C@@H](CC(=O)N1CCC[C@H]1[C@H](OC)[C@@H](C)C(=O)N[C@H](C)[C@@H](O)c1ccccc1)OC)N(C)C(=O)[C@@H](NC(=O)[C@H](C(C)C)N(C)C(=O)OCc1ccc(NC(=O)[C@H](CCCNC(N)=O)NC(=O)[C@@H](NC(=O)CCC(=O)N2Cc3ccccc3-c3nnn(CCCC[C@H](NC(=O)COCCOCCNC(=O)COCCOCCNC(=O)[C@@H]4CSCC(=O)N[C@H](Cc5ccccc5)C(=O)NCC(=O)N[C@@H](CC(=O)O)C(=O)N[C@@H](Cc5ccccc5)C(=O)N[C@@H]([C@@H](C)CC)C(=O)N[C@@H](CCCNC(=N)N)C(=O)N[C@@H](CCCNC(=N)N)C(=O)N[C@@H](CC(C)C)C(=O)N[C@@H](C(C)C)C(=O)N5CCC[C@H]5C(=O)N[C@@H](CCCNC(=N)N)C(=O)N[C@@H](CC(C)C)C(=O)N4)C(N)=O)c3-c3ccccc32)C(C)C)cc1)C(C)C` [NP-N7-MMAE] (I: {CH2CO}-[dF]GDFIRRLVPRLC[AEEA][AEEA][X1]-NH2 / II: V[Cit][PABC][NMeV]V[Dil][Dolaproine]-X2; linker I:16-II:N via Suc; thioether I:N-I:13), the “area under the dose-response curve (AUC)” value in the experiment with MDA-MB-468 cells came to 433.7. In addition, in the experiment on tubulin, the “tubulin signal (in words)” value is “progressive, concentration-dependent reduction in tubulin signal”.

Source of the values: publication PMC12541606 (Acta Pharmaceutica Sinica. B, 2025).
